Screening data from PubChem BioAssay.
Dynein transport: inhibitors of GR-EGFP nuclear translocation, primary screen, dynein cargo transport inhibitor project, imaging, high-content, 3617.4 mouse cells. test concentration mostly 20 µM; stimulated with dexamethasone, 1 µM; stronger effect = lower value. z-score, hits read low. 220,000 compounds, 0.47% hits;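 active means plate z-score of nuclear minus cytoplasmic receptor signal below a set negative limit, without overly bright fluorescence or cell loss, cut at about -3.5 in these data, passing the limit was not always enough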;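 further: z-score of nuclear minus cytoplasmic ring GR-EGFP intensity difference per well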
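Buffer or medium – tet-free medium with charcoal-stripped serum · Signal – automated 10x imaging of fixed Hoechst-stained cells · Also added – dexamethasone agonist, 1.0 µM final, for 30 min · Incubation – induction 48 h, compound 1 h, agonist 30 min · Read-out – GR-EGFP nuclear translocation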
p-CIP stab down: p/CIP-EGFP fusion destabilizers, primary screen, fluorescence, F442A cells | decrease of EGFP signal, % at 10 µM | 290,000 compounds, 0.01% hits | Q05BA5 | 16 h;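 active means EGFP signal decrease of at least 30% at 10 µM or well 3 SD below plate mean, unless failing retest; inactive means the rest, including hits failing retest or dose response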
Cl transport mod: KCC2 cotransporter modulators, thallium flux, primary screen, cell-based, HEK293 KCC2, FluoZin-2 fluorescence, MLSMR. Solute carrier family 12 member 5 (Homo sapiens), Q9H2X9. KCC2 cells, thallium flux FluoZin-2 fluorescence. B-score of Tl+ flux slope (higher = more flux/activation; lower = inhibition) at 10 µM. 190,000 compounds, 2.2% hits. AID 1456, 2008;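 active means thallium flux slope and its plate-corrected score both differing from the plate sample mean at a set confidence after two filtering rounds, in either direction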;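 further: slope of fluorescence scaled to starting intensity during 10 to 20 s after thallium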
ABCB6 inh MLPCN: ABCB6 transporter inhibitors, primary screen, K562-ABCB6 cells, flow cytometry, MLPCN library. ATP-binding cassette sub-family B member 6 (Homo sapiens), Q9NP58. K562-ABCB6 porphyrin accumulation, 1 h; stronger effect = lower value. fluorescence ratio to DMSO, % at 10 µM. 360,000 compounds, 0.19% hits. AID 602162, 2011;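 active means fluorescence ratio to DMSO below 75%, the collection mean minus 3 SD; inconclusive means too few cells collected in the well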;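 further: signal is porphyrin accumulated inside mitochondria; 100% equals median channel fluorescence of DMSO control wells; lower ratio means ABCB6 inhibition with less porphyrin fluorescence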
V-ATPase pH: regulators of yeast V-ATPase proton pumping, primary screen, pHLuorin cytosolic pH fluorescence. response, % at 10 µM. S. cerevisiae. AID 504577, 2011. 350,000 compounds, 0.37% hits; in the data active means response mostly above about 7.3%, no sharp cut-off; inactive means mostly below about 5.4%; further: actives read high
KCC2 secondary: KCC2 modulators in sodium-free buffer, confirmation, cell-based, HEK293 KCC2, thallium flux, secondary assay | shares compounds with Cl transport mod | normalised thallium flux (F/F0 slope) at 10 µM | FluoZin2 fluorescence; stronger effect = higher value | 3,700 compounds, 15% hits;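 active means thallium flux slope above the same plate's solvent-only control mean plus 3 SD; inconclusive means the two replicate wells disagree; inactive means no significant difference from solvent-only control wells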
KCC2 bumet counter: thallium flux persisting under bumetanide in KCC2 cells, confirmation, counter-screen for KCC2 modulator project, cell-based, HEK293 KCC2, FluoZin2, secondary assay 3; normalized thallium flux at 10 µM; HEK293-KCC2 + bumetanide/ouabain; stronger effect = higher value; shares compounds with Cl transport mod; 3,700 compounds, 49% hits;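 active means thallium entry rate above the same plate's blocked-transporter control wells by more than 3 SD; inconclusive means the two repeat wells disagree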;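 further: raw slope of fluorescence over initial fluorescence between 10 and 20 s after thallium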
KCC2 secondary2: KCC2 modulators without ouabain present, confirmation, cell-based, HEK293 KCC2, thallium flux, FluoZin2, secondary assay 2 | 3,700 compounds, 23% hits | normalized thallium flux at 10 µM | shares compounds with Cl transport mod | thallium flux FluoZin2 fluorescence; actives lie on both sides; F/F0 rise rate, 10–20 s post-thallium;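 active means thallium flux slope more than 3 SD above or below the plate's solvent-only control mean, mostly below; inconclusive means the two repeat wells disagreed; inactive means no significant shift from solvent-only controls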;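 further: raw slope with 0.1% DMSO as baseline and bumetanide as block control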
HEK293 Tl flux: thallium flux modulation in parental HEK cells, confirmation, counter-screen for KCC2 modulator project, cell-based, counterscreen 1; shares compounds with Cl transport mod; thallium flux rate (normalised fluorescence) at 10 µM; HEK293 parental cells, thallium flux FluoZin2, ouabain; baseline-ratio fluorescence slope, 10–20 s after thallium; 3,700 compounds, 46% hits;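 active means thallium flux rate significantly above the same plate's solvent-only control wells, beyond their mean plus 3 SD; inconclusive means the two replicate wells gave conflicting results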
KCC2 retest ouab: KCC2 inhibitors and activators, ouabain retest, confirmation, HEK-KCC2 cells; shares compounds with Cl transport mod; HEK293-KCC2, thallium flux FluoZin2 fluorescence; bidirectional: low = inhibitor, high = activator; raw Tl+ flux slope (below DMSO = inhibition, above = activation) at 10 µM; 3,700 compounds, 48% hits; AID 1717, 2009;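 active means thallium flux slope beyond 3 SD from same-plate DMSO control mean in most replicates, usually higher, sometimes lower; inconclusive means repeat tests gave conflicting results; inactive means no significant difference from controls in most replicates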;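 further: slope of initial-normalized fluorescence between seconds 10 and 20 after thallium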
HEK293 Tl flux2: native HEK Tl+ uptake effects, second counter-screen – HEK cells, counterscreen 2, counter-screen for KCC2 modulator project, confirmation; AID 1718, 2009; 3,700 compounds, 33% hits; thallium flux slope at 10 µM; HEK293 parental, thallium flux FluoZin-2 fluorescence slope; shares compounds with Cl transport mod;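 active means thallium flux slope above the same plate's solvent-control mean plus 3 SD in both duplicate wells; inconclusive means duplicate wells that disagreed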;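 further: run without ouabain in cells lacking the KCC2 cotransporter; slope of fluorescence scaled to its starting value between 10 and 20 s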
Numbers without * were called inactive; i = inactive; ? = inconclusive; / = no result shown. Many of the other results were omitted from the sample, so hits are more common in it than they were.

SMILES	Dynein transport	p-CIP stab down	Cl transport mod	ABCB6 inh MLPCN	V-ATPase pH	KCC2 secondary	KCC2 bumet counter	KCC2 secondary2	HEK293 Tl flux	KCC2 retest ouab	HEK293 Tl flux2
COc1nc(Cl)cn(-c2ccc(C)cc2)c1=O	-0.51	-20	0.45	97	7	/	/	/	/	/	/
O=C(Cn1cnc2c(nnn2-c2ccccc2)c1=O)NCCc1ccccc1	-0.93	4	-4.3*	98	-3	0.007	0.0051	0.023*	0.0073	0.014*	0.01
Cc1nc2ccc(C(=O)NC(C)(C)C)cn2c1N(C)C(=O)CCc1ccccc1	/	/	/	99	/	/	/	/	/	/	/
NC(=O)c1nsc(C(=O)N(c2cccc(F)c2)C(C(=O)NCC2CCCO2)c2cccs2)c1N (stereo not given)	-0.31	-4	1.1	94	-2	/	/	/	/	/	/
O=C(O)C(=O)/C(=C\c1cccc(Cl)c1)c1ccc2ccccc2n1	-0.53	-9	11*	101	4	0.0062	0.022*	0.033	0.023*	?	0.016*
CC(C)(C)C(=O)/C(=C/c1ccc(Cl)cc1)n1cncn1	/	-18	/	96	0	/	/	/	/	/	/
O=C(/C=C/c1ccccc1)Nc1nnc(-c2ccco2)o1	0.24	-3	2.8*	93	0	0.007	0.0083*	0.028	?	0.019	0.01
CCNc1nc2c(c(=O)[nH]c(=O)n2C)n1CC(C)C	-0.63	1	/	99	-2	/	/	/	/	/	/
CCOC(=O)CNC(=O)Cn1cnc2c(nnn2-c2ccccc2)c1=O	/	0	/	102	13	/	/	/	/	/	/
COC(=O)c1sc(NC(=S)NC(=O)c2ccccc2C)nc1C	-0.82	-14	92*	96	1	0.05*	0.15*	0.042*	0.1*	0.088*	0.033*
Oc1ccc(-c2csc(NCc3ccco3)n2)cc1	-1.4	-2	/	100	2	0.0086	0.0046	0.032	0.0056*	0.016*	0.0087
COC(=O)c1sc(-c2ccc(Cl)cc2)cc1NC(=O)/C=C/C(=O)O	-1.8	1	-4.1*	95	0	0.0095	0.008*	0.03	0.0075	0.014*	0.012
O=C(NC(=S)Nc1cccc2ncccc12)c1ccco1	-0.47	-3	13*	98	0	?	0.032*	?	0.021*	0.028*	0.023*
O=C(NCc1ccccn1)NC12CC3CC(CC(C3)C1)C2	-0.65	2	-0.18	90	4	/	/	/	/	/	/
Cc1nn(C2CCS(=O)(=O)C2)c2nc(C3CC3)cc(C(=O)Nc3cccc(C#N)c3)c12 (stereo not given)	/	/	/	98	-2	/	/	/	/	/	/
C[C@@H]1CN([C@@H](C)CO)C(=O)CCCn2nncc2CO[C@H]1CN(C)Cc1cccc(C(F)(F)F)c1	/	/	/	109	4	/	/	/	/	/	/
O=C(Cc1cccs1)N1CCCC(c2nc3c(nnn3Cc3ccccc3Cl)c(=O)[nH]2)C1 (stereo not given)	-0.33	-12	-3.7*	98	0	0.0067	0.0055	0.031	0.0064	0.017*	0.011
Cc1ccc(C2NC(=S)NC3=C2C(=O)CCC3)cc1 (stereo not given)	-0.21	10	1.2	101	0	/	/	/	/	/	/
O=C(NNC(=S)NC(=O)c1ccccc1[N+](=O)[O-])c1ccc(Cl)cc1Cl	-0.5	-12	4.9*	99	0	0.011	0.016*	0.031	0.014*	?	0.011
O=C1N(Cc2cccc(Cl)c2)C[C@@H]2C[C@@H](c3cccc4ncccc34)N3CCC[C@@]123	-0.86	-3	/	105	-1	0.0098	0.0052	0.036	0.0035	0.019	0.011
C=CCNC(=S)NNC(=O)c1ccc(OCCC)cc1	-0.14	3	-0.29	108	1	/	/	/	/	/	/
O=[N+]([O-])c1ccc(NC(=S)NCCc2ccc(F)cc2)cc1	0.1	-9	-6.1*	90	0	0.0069	0.0038	0.021*	0.0052*	0.01*	0.008*
Cc1cccc(/C=C(\C(=O)C(=O)O)c2ccc3ccccc3n2)c1	0.017	-5	0.77	110	-1	/	/	/	/	/	/
NC(=S)N=Nc1c(O)n(CCCl)c2ccccc12	0.51	0	13*	100	-1	0.024*	0.031*	?	0.018*	0.027*	0.019*
Cc1onc(-c2ccccc2)c1C(=O)Nc1sc2c(c1C#N)CCC2	-0.28	0	-0.24	102	0	/	/	/	/	/	/
SMILES	Dynein transport	p-CIP stab down	Cl transport mod	ABCB6 inh MLPCN	V-ATPase pH	KCC2 secondary	KCC2 bumet counter	KCC2 secondary2	HEK293 Tl flux	KCC2 retest ouab	HEK293 Tl flux2
CCC(=O)N1CCc2cc(S(=O)(=O)N(CC)c3cccc(C)c3)ccc21	-0.26	1	0.32	92	0	/	/	/	/	/	/
CCOC(=O)N1CCC(NC(=O)CS(=O)Cc2nc(-c3ccccc3C)oc2C)CC1 (stereo not given)	/	-16	/	99	-3	/	/	/	/	/	/
Cn1c(=O)[nH]c(=O)c2c1nc(N1CCNCC1)n2Cc1ccccc1	/	-16	/	92	-1	/	/	/	/	/	/
CC1(C(=O)O)CCCN1C(=O)c1cccc(C(F)(F)F)c1 (stereo not given)	/	/	/	i	/	/	/	/	/	/	/
CN1/C(=C\C(=S)NC(=O)c2cccc(Br)c2)C(C)(C)c2ccccc21	0.88	-55	4.6*	960	-1	0.01	0.014*	0.035	?	?	0.012
C(=N\NC1=Nc2cccc3cccc1c23)/c1cccnc1	-0.75	-12	-3.8*	126	1	0.0065	?	0.029	0.0071	0.016*	0.01
O=C(Nc1ccn(-c2ccccc2)n1)c1ccc(S(=O)(=O)N2CCCCCC2)cc1	-1	-15	/	95	0	?	0.0041	0.029	0.0072	0.016*	0.011
CC(C)OCCCNc1nc2c(cnn2C)c(=O)[nH]1	/	/	/	103	0	/	/	/	/	/	/
